From ChEMBL document CHEMBL4834416, “The Discovery of Novel ACA Derivatives as Specific TRPM2 Inhibitors that Reduce Ischemic Injury Both In Vitro and In Vivo” (J Med Chem, 2021)

What was measured:
[1] = target: T1, Transient receptor potential cation channel subfamily M member 8 (Homo sapiens, UniProt Q7Z2W7); assay: Inhibition of human TRPM8 expressed in HEK293T cells assessed as blocked of menthol-activated current at 3 uM by whole cell patch clamp electrophysiology relative to control; assay type: cell-based
T1 sequence (Q7Z2W7 whole entry, looked up, the tested form may be a part): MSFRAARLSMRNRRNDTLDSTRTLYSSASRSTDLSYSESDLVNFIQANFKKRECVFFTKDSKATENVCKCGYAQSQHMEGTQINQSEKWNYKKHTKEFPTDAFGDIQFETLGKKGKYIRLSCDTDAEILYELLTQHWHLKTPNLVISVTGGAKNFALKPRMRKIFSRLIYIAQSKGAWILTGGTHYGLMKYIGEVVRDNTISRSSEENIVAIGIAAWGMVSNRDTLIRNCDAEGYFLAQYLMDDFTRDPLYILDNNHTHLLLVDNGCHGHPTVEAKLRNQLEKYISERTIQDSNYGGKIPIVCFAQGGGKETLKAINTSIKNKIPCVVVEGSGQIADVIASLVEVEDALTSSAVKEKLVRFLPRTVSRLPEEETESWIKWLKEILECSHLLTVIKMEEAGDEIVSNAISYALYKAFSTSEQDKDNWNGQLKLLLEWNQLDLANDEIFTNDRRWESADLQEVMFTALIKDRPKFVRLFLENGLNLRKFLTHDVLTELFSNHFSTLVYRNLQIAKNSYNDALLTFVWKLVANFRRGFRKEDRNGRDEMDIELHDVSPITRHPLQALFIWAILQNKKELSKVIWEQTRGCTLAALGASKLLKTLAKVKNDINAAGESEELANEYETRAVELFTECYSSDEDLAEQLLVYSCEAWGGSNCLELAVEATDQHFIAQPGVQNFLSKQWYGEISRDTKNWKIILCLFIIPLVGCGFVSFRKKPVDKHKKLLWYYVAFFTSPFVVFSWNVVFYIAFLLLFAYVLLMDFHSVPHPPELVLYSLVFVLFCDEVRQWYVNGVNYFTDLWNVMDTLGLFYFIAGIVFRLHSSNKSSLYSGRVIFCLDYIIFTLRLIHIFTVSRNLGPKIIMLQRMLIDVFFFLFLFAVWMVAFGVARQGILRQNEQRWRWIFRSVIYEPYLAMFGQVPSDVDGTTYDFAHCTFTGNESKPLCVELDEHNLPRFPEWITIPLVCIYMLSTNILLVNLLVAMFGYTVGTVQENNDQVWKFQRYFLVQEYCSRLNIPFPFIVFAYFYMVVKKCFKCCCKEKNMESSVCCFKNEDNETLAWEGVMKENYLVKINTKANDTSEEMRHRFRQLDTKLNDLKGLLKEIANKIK
Outline: (§1)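 Whole-cell patch clamp was run at room temperature on HEK293T cells transiently cotransfected with human TRPM8 plus GFP, 24–48 h before recording. ECS was 145 NaCl, 5.6 KCl, 2 MgCl₂, 1.2 CaCl₂, 10 HEPES, pH 7.2. Current was activated with 1 mM menthol, and compound was perfused at least 60 s after it stabilized. Inhibition was calculated relative to stable agonist current minus residual current; n = 3–6.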

SH-SY5Y = assay: Cytotoxicity against human SH-SY5Y cells assessed as toxicity at 30 uM incubated for 24 hrs by CCK-8 assay; assay type: cell-based
Outline: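 SH-SY5Y cells were seeded at 2 × 10⁴ per well and grown 12 h at 37 °C. They were then treated with compound (1–30 μM) under normoxic, normal-glucose conditions for 24 h. CCK-8 (10%) was added for 2 h at 37 °C and OD450 read. Viability was taken relative to untreated control after blank subtraction, with three replicate wells.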

Phospholipase A2 [2] = target: T2, Phospholipase A2 (Homo sapiens, UniProt P04054); assay: Inhibition of PLA2 (unknown origin) using soybean phosphatidylcholine as substrate at 10 uM preincubated for 30 mins followed incubated for 60 mins after substrate addition by microplate reader relative to control
Outline: (§2)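 PLA2 (4 μg/L in PBS) was preincubated 30 min at 37 °C with inhibitor in 125 mM Tris. Substrate was then added for 60 min: soybean phosphatidylcholine with Tris, CaCl₂, sodium deoxycholate and 0.5% Triton X-100. Liberated free fatty acids were quantified colorimetrically at OD550. Results are % inhibition versus enzyme without inhibitor, n = 3.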
Target sequence in this assay (P04054 23-148 limits assumed): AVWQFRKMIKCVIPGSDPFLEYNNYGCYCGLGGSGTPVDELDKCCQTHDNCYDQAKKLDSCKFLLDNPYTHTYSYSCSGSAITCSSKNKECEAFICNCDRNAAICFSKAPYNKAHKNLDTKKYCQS

[3] = target: T1, Transient receptor potential cation channel subfamily M member 8; assay: Inhibition of human TRPM8 expressed in HEK293T cells assessed as blocked of menthol-activated current at 10 uM by whole cell patch clamp electrophysiology relative to control; assay type: cell-based; outline: as §1
Phospholipase A2 [4] = target: T2, Phospholipase A2; assay: Inhibition of PLA2 (unknown origin) using soybean phosphatidylcholine as substrate at 3 uM preincubated for 30 mins followed incubated for 60 mins after substrate addition by microplate reader relative to control; outline: as §2
Target sequence in this assay (P04054 23-148 limits assumed): as above

[5] = target: Transient receptor potential cation channel subfamily M member 2 (Homo sapiens, UniProt O94759); assay: Inhibition of human TRPM2 expressed in HEK293T cells assessed as suppression of H2O2-induced calcium flux at 1 uM measured after 30 mins by Fluo-3/AM assay; assay type: cell-based
Transient receptor potential cation channel subfamily M member 2, sequence (O94759 whole entry): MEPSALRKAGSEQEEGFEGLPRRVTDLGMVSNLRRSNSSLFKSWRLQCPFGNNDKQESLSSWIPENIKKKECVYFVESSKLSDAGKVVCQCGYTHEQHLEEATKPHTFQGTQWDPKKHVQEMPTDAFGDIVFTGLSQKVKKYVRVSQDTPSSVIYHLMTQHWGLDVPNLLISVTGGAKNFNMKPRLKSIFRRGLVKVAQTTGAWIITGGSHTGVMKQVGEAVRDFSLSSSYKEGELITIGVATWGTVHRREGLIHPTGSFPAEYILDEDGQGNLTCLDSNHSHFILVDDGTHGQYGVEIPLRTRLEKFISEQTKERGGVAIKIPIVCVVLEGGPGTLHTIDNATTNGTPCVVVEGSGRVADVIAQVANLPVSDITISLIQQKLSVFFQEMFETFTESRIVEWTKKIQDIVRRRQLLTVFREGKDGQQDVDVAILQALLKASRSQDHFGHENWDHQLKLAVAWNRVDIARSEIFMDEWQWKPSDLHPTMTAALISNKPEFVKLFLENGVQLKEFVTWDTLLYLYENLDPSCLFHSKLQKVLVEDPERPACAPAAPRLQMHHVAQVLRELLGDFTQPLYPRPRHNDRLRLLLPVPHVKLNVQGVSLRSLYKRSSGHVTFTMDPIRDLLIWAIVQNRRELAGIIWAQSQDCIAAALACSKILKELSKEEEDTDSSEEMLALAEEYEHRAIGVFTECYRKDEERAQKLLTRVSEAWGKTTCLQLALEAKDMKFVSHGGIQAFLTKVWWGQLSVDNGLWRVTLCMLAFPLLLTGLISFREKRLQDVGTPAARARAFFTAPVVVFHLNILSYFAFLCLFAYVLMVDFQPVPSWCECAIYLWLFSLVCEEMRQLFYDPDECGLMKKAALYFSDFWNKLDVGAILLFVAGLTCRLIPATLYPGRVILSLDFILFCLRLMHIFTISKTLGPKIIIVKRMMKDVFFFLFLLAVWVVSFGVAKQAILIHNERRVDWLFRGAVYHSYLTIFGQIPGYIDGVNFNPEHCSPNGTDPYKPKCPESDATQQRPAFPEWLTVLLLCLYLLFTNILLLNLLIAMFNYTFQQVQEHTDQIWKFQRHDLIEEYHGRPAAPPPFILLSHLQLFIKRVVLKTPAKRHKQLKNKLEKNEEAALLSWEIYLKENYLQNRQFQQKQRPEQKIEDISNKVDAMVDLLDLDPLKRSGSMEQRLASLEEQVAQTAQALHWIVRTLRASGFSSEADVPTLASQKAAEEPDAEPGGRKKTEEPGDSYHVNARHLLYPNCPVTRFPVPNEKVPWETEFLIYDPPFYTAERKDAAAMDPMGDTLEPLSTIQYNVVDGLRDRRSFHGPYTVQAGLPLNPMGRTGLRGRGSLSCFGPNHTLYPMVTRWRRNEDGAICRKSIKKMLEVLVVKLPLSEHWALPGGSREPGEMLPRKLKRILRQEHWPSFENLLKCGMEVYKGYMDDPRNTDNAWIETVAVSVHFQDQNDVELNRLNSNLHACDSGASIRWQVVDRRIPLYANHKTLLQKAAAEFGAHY

Phospholipase A2 [6] = target: T2, Phospholipase A2; assay: Inhibition of PLA2 (unknown origin) using soybean phosphatidylcholine as substrate preincubated for 30 mins followed incubated for 60 mins after substrate addition by microplate reader relative to control; outline: as §2
Target sequence in this assay (P04054 whole entry): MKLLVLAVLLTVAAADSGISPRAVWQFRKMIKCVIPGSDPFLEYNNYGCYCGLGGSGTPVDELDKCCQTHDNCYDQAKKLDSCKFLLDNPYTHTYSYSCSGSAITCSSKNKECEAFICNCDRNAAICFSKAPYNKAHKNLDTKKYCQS

- inhibition [1]: 39.3%
- inhibition (Phospholipase A2 [2]): 40.4%
- inhibition [3]: 62.2%
- inhibition (Phospholipase A2 [4]): 23.4%
- inhibition [5]: > 45%
- IC50 (Phospholipase A2 [6]): 22 µM
Structure (SMILES): CCCCCc1ccc(/C=C/C(=O)Nc2ccccc2C(=O)O)cc1
- Activity (SH-SY5Y): < 10%
